Measured values published in ChEMBL document CHEMBL4689842, “EUbOPEN Chemogenomics Library wave 1” (2021).

How the values were obtained:
Assay type in all cases: toxicity, cell-based
[1] = test system: U2OS; test: Incucyte cell viability with U2OS; details: human, 10 µM, compound concentration 10 uM; note: filed as whole numbers so only -1 and 0 and 1 occur
[2] = test system: HEK-293T; test: Incucyte cell viability with HEK293T; details: human, 10 µM, compound concentration 10 uM; note: filed as whole numbers so only -1 and 0 and 1 occur
[3] = test system: Fibroblast; test: Incucyte cell viability with human fibroblast; details: 10 µM, compound concentration 10 uM; note: filed as whole numbers so only -1 and 0 and 1 occur
[4] = test system: Fibroblast; test: Multiplex assay against human fibroblast
Procedure, shortened: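 With compound added, live cells were imaged on a CQ1 microscope at 37°C and 5% CO2; staining with Hoechst33342, BioTracker Green Microtubule Cytoskeleton Dye, MitoTracker Red and Annexin V Alexa Fluor 680 had been done at seeding. The CellPathfinder machine-learning gating scheme split cells into Hoechst high-intensity objects or normal cells, normal cells into healthy, pyknosed or fragmented nuclei, and pyknosed cells into mitotic or apoptotic. The tubulin, mitochondrial-mass and membrane-permeability phenotypes are per cents of healthy-nucleus cells.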

[5] = 6 h, replicate number 1, timepoint 6 hours
[6] = 12 h, replicate number 1, timepoint 12 hours
[7] = 18 h, replicate number 1, timepoint 18 hours
[8] = 24 h, replicate number 1, timepoint 24 hours
[9] = 12 h, 1 µM, compound concentration 1 uM, replicate 1
[10] = 12 h, 1 µM, compound concentration 1 uM, replicate 2
[11] = 12 h, 10 µM, compound concentration 10 uM, replicate 1
[12] = 12 h, 10 µM, compound concentration 10 uM, replicate 2
[13] = 24 h, 1 µM, compound concentration 1 uM, replicate 1
[14] = 24 h, 1 µM, compound concentration 1 uM, replicate 2
[15] = 24 h, 10 µM, compound concentration 10 uM, replicate 1
[16] = 24 h, 10 µM, compound concentration 10 uM, replicate 2

CC[C@H](Nc1ncnc2[nH]cnc12)c1nc2cccc(F)c2c(=O)n1-c1ccccc1 [IDELALISIB]
Growth Rate ([1]; 0 h, replicate number 1, timepoint 0 hours): 0 | Growth Rate [1, 5]: 0 | Growth Rate [1, 6]: 1 | Growth Rate ([1]; 12 h, replicate number 2, timepoint 12 hours): 0 | Growth Rate [1, 7]: 0 | Growth Rate [1, 8]: 0 | Growth Rate [2, 5]: 0 | Growth Rate [2, 6]: 0 | Growth Rate [2, 7]: 0 | Growth Rate [2, 8]: 0 | Growth Rate [3, 5]: 0 | Growth Rate [3, 6]: 0 | Growth Rate [3, 7]: 0 | Growth Rate ([3]; 18 h, replicate number 2, timepoint 18 hours): 1 | Growth Rate [3, 8]: 1 | Population Apoptotic (%) [4, 9]: 91% | Population Fragmented Nuclei (%) [4, 9]: 26% | Population Healthy Nuclei (%) [4, 9]: 56% | Population Hoechst High Intensity Objects (%) [4, 9]: 11% | Population Membrane Permeable-Phenotype (%) [4, 9]: 12% | Population Mitochondria Different-Phenotype (%) [4, 9]: 1% | Population Mitotic Cells (%) [4, 9]: 8% | Population Normal (%) [4, 9]: 88% | Population Pyknosed Nuclei (%) [4, 9]: 17% | Population Tubulin-Different-Phenotype (%) [4, 9]: 20% | Total Cell Count [4, 9]: 222 | Population Apoptotic (%) [4, 10]: 50% | Population Fragmented Nuclei (%) [4, 10]: 56% | Population Healthy Nuclei (%) [4, 10]: 34% | Population Hoechst High Intensity Objects (%) [4, 10]: 30% | Population Membrane Permeable-Phenotype (%) [4, 10]: 6% | Population Mitochondria Different-Phenotype (%) [4, 10]: 26% | Population Mitotic Cells (%) [4, 10]: 50% | Population Normal (%) [4, 10]: 69% | Population Pyknosed Nuclei (%) [4, 10]: 9% | Population Tubulin-Different-Phenotype (%) [4, 10]: 53% | Total Cell Count [4, 10]: 63 | Population Apoptotic (%) [4, 11]: 58% | Population Fragmented Nuclei (%) [4, 11]: 26% | Population Healthy Nuclei (%) [4, 11]: 59% | Population Hoechst High Intensity Objects (%) [4, 11]: 10% | Population Membrane Permeable-Phenotype (%) [4, 11]: 14% | Population Mitochondria Different-Phenotype (%) [4, 11]: 0% | Population Mitotic Cells (%) [4, 11]: 41% | Population Normal (%) [4, 11]: 89% | Population Pyknosed Nuclei (%) [4, 11]: 13% | Population Tubulin-Different-Phenotype (%) [4, 11]: 4% | Total Cell Count [4, 11]: 199 | Population Apoptotic (%) [4, 12]: 50% | Population Fragmented Nuclei (%) [4, 12]: 58% | Population Healthy Nuclei (%) [4, 12]: 33% | Population Hoechst High Intensity Objects (%) [4, 12]: 34% | Population Membrane Permeable-Phenotype (%) [4, 12]: 18% | Population Mitochondria Different-Phenotype (%) [4, 12]: 31% | Population Mitotic Cells (%) [4, 12]: 50% | Population Normal (%) [4, 12]: 65% | Population Pyknosed Nuclei (%) [4, 12]: 8% | Population Tubulin-Different-Phenotype (%) [4, 12]: 25% | Total Cell Count [4, 12]: 73 | Population Apoptotic (%) [4, 13]: 59% | Population Fragmented Nuclei (%) [4, 13]: 27% | Population Healthy Nuclei (%) [4, 13]: 54% | Population Hoechst High Intensity Objects (%) [4, 13]: 12% | Population Mitochondria Different-Phenotype (%) [4, 13]: 5% | Population Mitotic Cells (%) [4, 13]: 40% | Population Normal (%) [4, 13]: 87% | Population Pyknosed Nuclei (%) [4, 13]: 17% | Population Tubulin-Different-Phenotype (%) [4, 13]: 15% | Total Cell Count [4, 13]: 211 | Population Apoptotic (%) [4, 14]: 40% | Population Fragmented Nuclei (%) [4, 14]: 56% | Population Healthy Nuclei (%) [4, 14]: 30% | Population Hoechst High Intensity Objects (%) [4, 14]: 35% | Population Membrane Permeable-Phenotype (%) [4, 14]: 0% | Population Mitochondria Different-Phenotype (%) [4, 14]: 25% | Population Mitotic Cells (%) [4, 14]: 60% | Population Normal (%) [4, 14]: 65% | Population Pyknosed Nuclei (%) [4, 14]: 12% | Population Tubulin-Different-Phenotype (%) [4, 14]: 33% | Total Cell Count [4, 14]: 60 | Population Apoptotic (%) [4, 15]: 73% | Population Fragmented Nuclei (%) [4, 15]: 22% | Population Healthy Nuclei (%) [4, 15]: 59% | Population Hoechst High Intensity Objects (%) [4, 15]: 13% | Population Membrane Permeable-Phenotype (%) [4, 15]: 7% | Population Mitochondria Different-Phenotype (%) [4, 15]: 0% | Population Mitotic Cells (%) [4, 15]: 26% | Population Normal (%) [4, 15]: 86% | Population Pyknosed Nuclei (%) [4, 15]: 17% | Population Tubulin-Different-Phenotype (%) [4, 15]: 1% | Total Cell Count [4, 15]: 221 | Population Apoptotic (%) [4, 16]: 0% | Population Fragmented Nuclei (%) [4, 16]: 70% | Population Healthy Nuclei (%) [4, 16]: 25% | Population Hoechst High Intensity Objects (%) [4, 16]: 22% | Population Membrane Permeable-Phenotype (%) [4, 16]: 26% | Population Mitochondria Different-Phenotype (%) [4, 16]: 6% | Population Mitotic Cells (%) [4, 16]: 100% | Population Normal (%) [4, 16]: 77% | Population Pyknosed Nuclei (%) [4, 16]: 5% | Population Tubulin-Different-Phenotype (%) [4, 16]: 33% | Total Cell Count [4, 16]: 77
